Results on 13 compounds are retold here after ChEMBL document CHEMBL1139266, “Sulfonamido-aryl ethers as bradykinin B1 receptor antagonists” (Bioorg Med Chem Lett, 2009).

The target of test [1] is T1, B1 bradykinin receptor (Homo sapiens, UniProt P46663).
T1 sequence (P46663 whole entry): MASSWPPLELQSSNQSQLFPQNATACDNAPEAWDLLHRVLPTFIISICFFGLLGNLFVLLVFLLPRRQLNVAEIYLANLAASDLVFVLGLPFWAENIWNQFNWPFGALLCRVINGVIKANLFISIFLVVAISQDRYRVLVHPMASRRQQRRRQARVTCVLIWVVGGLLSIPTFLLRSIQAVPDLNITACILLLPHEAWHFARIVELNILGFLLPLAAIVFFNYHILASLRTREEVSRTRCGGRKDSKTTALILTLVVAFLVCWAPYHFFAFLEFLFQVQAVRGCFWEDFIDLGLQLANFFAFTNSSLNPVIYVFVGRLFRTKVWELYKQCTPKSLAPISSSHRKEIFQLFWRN
Description: Displacement of [3H]desArg from human B1 in human WI 38 cells. In kind it is cell-based. Summed up: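 WI-38 fibroblasts, 50,000/well, grown overnight and primed with IL-1b 100 units/mL for 3 h to induce B1. Binding used ~1 nM [3H]-desArg10kallidin in HEPES/HBSS pH 7.4 with phenanthroline and bacitracin, 1 h at 4 °C, 0.5% final DMSO. Nonspecific binding was defined with 3 µM desArg10kallidin. Cells washed, SDS-solubilized and scintillation counted; logistic fit gave IC50, converted to Ki, ≥3 determinations.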
On the technique in general: Loss of bound radioactivity is the signal in a displacement assay; it reports binding, not function.

Test [2] has as its target T1, B1 bradykinin receptor. Description: Antagonist activity at human cloned B1 receptor expressed in african green monkey COS7 cells by calcium mobilization assay. In kind it is functional, cell-based, COS-7. Summed up: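 Cos-7 cells (DMEM, 10% FBS, 37 °C, 6% CO2) transiently electroporated with 16 µg human B1 cDNA plus 50 µg aequorin cDNA, plated 12,000 cells/well and used 2–3 days later. Compounds serially diluted from 2 mM DMSO stocks in half-log steps, six concentrations in triplicate. Coelenterazine-loaded cells received compounds in HEPES assay buffer. Read-out was aequorin calcium luminescence, with desArg10HOE140 standards for basal and partial inhibition. Ki reported.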
On the technique in general: Calcium assays in cells follow changes in intracellular calcium, usually with a dye or a luminescent sensor.

`CC(C)COc1ccc(CN(CC(=O)NCc2ccccc2Cl)S(=O)(=O)c2ccc(CN3CCN(C)CC3)cc2)cc1Cl`: the results for the Ki on B1 bradykinin receptor [1] and at B1 bradykinin receptor [2] were 0.021 µM and 0.188 µM, respectively.
Taken in the same sequence, the figures for `COc1cc(CN(CC(=O)NCc2ccccc2Cl)S(=O)(=O)c2ccc(CN3CCN(C)CC3)cc2)ccc1OCC(C)C` were 0.011 µM and 0.037 µM.
On to `COc1cc(CN(CC(=O)NCc2ccccc2Cl)S(=O)(=O)c2ccc(CN3CCCCC3)cc2)ccc1OCC(C)C`, for which the Ki (usually a dissociation constant, usually derived from enzyme kinetics or from competition with a known ligand) worked out at 0.034 µM on B1 bradykinin receptor [1] and 0.267 µM on B1 bradykinin receptor [2].
`O=C(O)CCNC(=O)CN(CCOc1cccc(Cl)c1)S(=O)(=O)c1ccc(Cl)cc1Cl` returned a Ki at B1 bradykinin receptor [1] of 1.09 µM.
On the same count and under the same terms, then `COc1ccccc1CCNC(=O)CN(CCOc1ccc2c(c1)OCO2)S(=O)(=O)c1ccc(Cl)cc1Cl`, with 0.21 µM; and `O=C(O)CCNC(=O)CN(CCOc1ccc2c(c1)CCC2)S(=O)(=O)c1ccc(Cl)cc1Cl`, with 0.41 µM; and `COCCCNC(=O)CN(CCOc1ccc2c(c1)CCC2)S(=O)(=O)c1ccc(Cl)cc1Cl`, with 1.21 µM.
Still for that read-out and setting: then `CNC(=O)CN(CCOc1ccc2c(c1)CCC2)S(=O)(=O)c1ccc(Cl)cc1Cl`, with 2.2 µM; and `O=C(O)CCNC(=O)CN(CCOc1ccccc1)S(=O)(=O)c1ccc(Cl)cc1Cl`, with 13 µM.
Still for that read-out and setting: as for `CC(C)COc1ccc(CN(CC(=O)NCc2ccccc2Cl)S(=O)(=O)c2ccc(CN3CCN(C)CC3)cc2)cc1`, the figure is 0.113 µM.
On to `COc1cc(CN(CC(=O)NCc2ccccc2Cl)S(=O)(=O)c2ccc(CN3CCOCC3)cc2)ccc1OCC(C)C`, for which the inhibition constant (Ki) on B1 bradykinin receptor [1] was determined as 0.149 µM; on B1 bradykinin receptor [2], 0.463 µM.
The corresponding values for `COc1cc(CN(CC(=O)NCc2ccccc2Cl)S(=O)(=O)c2ccc(CN(C)C)cc2)ccc1OCC(C)C` are 0.093 µM and 0.497 µM.
`O=C(O)CCNC(=O)CN(CCOc1ccc2c(c1)OCO2)S(=O)(=O)c1ccc(Cl)cc1Cl` had a Ki on B1 bradykinin receptor [1] of 1.57 µM.
